Compound activity (PubChem)
Hits are enriched below; roughly 2.2% of the tested compounds scored in any of these assays.
Runt-SMMHC FRET: Runt domain-CBFb-SMMHC interaction inhibition | inhibition, % at 20 µM | Cerulean-Runt/Venus-CBFb-SMMHC FRET ratio 530/480, 1 h | Q01196+Q13951 | hit rate 0.74% among 220,000 | AID 1434;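 active means mean inhibition across duplicate retests at 20 µM reaching about 50%, limit read from the data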;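 further: inhibitors lower the FRET ratio by blocking Runt binding to CBFb-SMMHC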
14-3-3 Bad PPI: disrupts binding of bovine 14-3-3 zeta to phospho-Bad peptide | P63103 | inhibition, % at 21.7 µM | TR-FRET 14-3-3zeta/Dy647-pBad peptide displacement, 1 h | hit rate 0.71% among 220,000;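 active means inhibition above about 70%, limit read from the data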
Tb hexokinase: blocks Trypanosoma brucei hexokinase 1 activity; inhibition, % at 10 µM; AID 1430; hit rate 0.11% among 220,000; recombinant TbHK1, G6PDH-coupled NADH A340;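 active means inhibition of 50% or more in the single-dose primary screen; inactive means inhibition below 50%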
Runt-CBFb FRET: inhibitors of human RUNX1 Runt domain binding to CBFb; Cerulean-Runt/Venus-CBFb FRET ratio 530/480, 1 h; inhibition, % at 20 µM; hit rate 0.46% among 220,000;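 active means inhibition over about 50% at 20 µM in the single-dose screen, limit read from the data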
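Assay system: Cerulean-Runt domain / Medium: Tris 50 mM pH 7.5, KCl, K2SO4, 0.01% BSA / Timing: protein complex preformed 1 h, compound exposure 1 h, room temperature, dark / Measured by: FRET, excitation 422 nm, emission at 530 and 480 nm / Evaluation: loss of energy transfer signal / Control set: 5 µM unlabeled CBFb as full-inhibition high control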
Hck-Nef inh: human Hck-Nef kinase inhibition. P08631. Recombinant Hck-YEEI plus Nef, Z-Lyte FRET kinase assay. inhibition, % at 20 µM. hit rate 0.68% among 220,000;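 active means Hck-Nef kinase inhibition above about 50%, limit read from the data; inactive means inhibition below that limit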
Target sequence (P08631 whole entry, looked up): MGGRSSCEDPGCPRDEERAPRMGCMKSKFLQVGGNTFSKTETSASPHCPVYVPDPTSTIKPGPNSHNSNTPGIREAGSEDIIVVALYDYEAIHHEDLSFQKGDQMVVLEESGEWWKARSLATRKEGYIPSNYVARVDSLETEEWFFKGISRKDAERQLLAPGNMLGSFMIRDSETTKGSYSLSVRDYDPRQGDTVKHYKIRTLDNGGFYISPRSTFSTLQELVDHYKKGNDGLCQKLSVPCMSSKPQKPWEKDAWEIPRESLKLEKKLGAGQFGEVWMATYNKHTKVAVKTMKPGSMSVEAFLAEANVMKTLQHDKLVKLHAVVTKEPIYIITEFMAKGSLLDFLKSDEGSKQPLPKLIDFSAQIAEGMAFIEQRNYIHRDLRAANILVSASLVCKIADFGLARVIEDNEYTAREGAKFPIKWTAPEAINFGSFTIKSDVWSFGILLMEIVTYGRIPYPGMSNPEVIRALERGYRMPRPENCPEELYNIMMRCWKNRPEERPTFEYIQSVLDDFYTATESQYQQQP
RanGTP-Impb inh: inhibitors of RanGTP-importin-beta interaction, primary screen, biochemical, FRET, CFP-Ran, YFP-importin-beta, homogeneous. inhibition, % (no concentration beside the values). cell-free CFP-Ran/YFP-importin-beta FRET ratio. hit rate 1.1% among 300,000;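 active means more than half of the replicate wells show a fall in the fluorescence ratio signal beyond about 16%, limit read from the data, passing the limit was not always enough; inconclusive means exactly half of the replicate wells pass the set limit; inactive means fewer than half of replicates pass the limit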
Hck-Nef confirm: Hck-Nef kinase inhibition, confirmation; shares compounds with Hck-Nef inh; hit rate 28% among 1,300; Recombinant Hck-YEEI:Nef, Z-Lyte FRET kinase assay; calls only at 10 µM;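 active means average inhibition of at least 50%, with Z-scores no higher than 3 in both the phospho-tyrosine peptide and fluorescence counterscreens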
A number is an active result.

For Clc1ccccc1C(c1ccccc1)(c1ccccc1)n1ccnc1 the results were Runt-SMMHC FRET inactive, 14-3-3 Bad PPI inactive, Tb hexokinase inactive, Runt-CBFb FRET inactive, Hck-Nef inh inactive and RanGTP-Impb inh inactive.
Screening CCOC(=O)C1(CCc2ccccc2)CCN(Cc2ccc(C(=O)OC)cc2)CC1 returned RanGTP-Impb inh inactive.
`COc1ccc(C(=O)Nc2cc(C)on2)cc1S(=O)(=O)N1CC(c2ccccc2)CC1=O` (stereo not given) gave Runt-SMMHC FRET inactive, 14-3-3 Bad PPI 90, Tb hexokinase inactive, Runt-CBFb FRET inactive, Hck-Nef inh inactive and RanGTP-Impb inh inactive.
Screening O=C(Oc1ccc(Nc2ncnc3ccccc23)cc1)c1cccnc1 returned Runt-SMMHC FRET inactive, 14-3-3 Bad PPI 82.0, Tb hexokinase inactive, Runt-CBFb FRET inactive, Hck-Nef inh 85.3, RanGTP-Impb inh inactive and Hck-Nef confirm active.
`CN1CCc2nc(NC(=O)COc3ccc4ccccc4c3)sc2C1` gave Runt-SMMHC FRET inactive, 14-3-3 Bad PPI inactive, Tb hexokinase inactive, Hck-Nef inh inactive and RanGTP-Impb inh inactive.
`CN(C)C(=O)C1CCC(=O)N1Cc1cccs1` (stereo not given) gave Runt-SMMHC FRET inactive, 14-3-3 Bad PPI 88, Tb hexokinase inactive, Runt-CBFb FRET inactive, Hck-Nef inh inactive and RanGTP-Impb inh inactive.
`O=C(N/N=C\CCc1ccccc1)c1ccco1` gave Runt-SMMHC FRET inactive, 14-3-3 Bad PPI inactive, Tb hexokinase inactive, Runt-CBFb FRET inactive, Hck-Nef inh inactive and RanGTP-Impb inh inactive.
`CCCCCCNC(=O)C(C#N)c1nc2ccccc2nc1N1CCOCC1` (stereo not given) gave Runt-SMMHC FRET inactive, 14-3-3 Bad PPI inactive, Tb hexokinase inactive, Runt-CBFb FRET inactive, Hck-Nef inh inactive and RanGTP-Impb inh inactive.
Screening Cc1nc(SCC(=O)Nc2ccc3c(c2)OCCO3)c2oc3ccccc3c2n1 returned Runt-SMMHC FRET inactive, 14-3-3 Bad PPI inactive, Tb hexokinase inactive, Runt-CBFb FRET inactive, Hck-Nef inh 80.9, RanGTP-Impb inh inactive and Hck-Nef confirm inactive.
Screening Cc1ccc2nc3c(cc(C(=O)NCC4CCCO4)c(=N)n3CCCOC(C)C)c(=O)n2c1 (stereo not given) returned Runt-SMMHC FRET inactive, 14-3-3 Bad PPI inactive, Tb hexokinase inactive, Runt-CBFb FRET inactive, Hck-Nef inh 181.5 and Hck-Nef confirm inactive.
Screening Cc1cccc(Oc2nc3ccccn3c(=O)c2/C=C(\C#N)C(=O)NC2CCS(=O)(=O)C2)c1C (stereo not given) returned RanGTP-Impb inh inactive.
Screening CC(C)[C@H](CO)N(Cc1cccc(F)c1)c1nc(Nc2cccc(Cl)c2)c2ncn(C(C)C)c2n1 returned Runt-SMMHC FRET inactive, 14-3-3 Bad PPI inactive, Tb hexokinase inactive, Runt-CBFb FRET inactive, Hck-Nef inh 68, RanGTP-Impb inh inactive and Hck-Nef confirm active.
`CCn1cc(C(=O)NCC2CCCO2)c2cc(OC)c(OC)cc2c1=O` (stereo not given) gave Runt-SMMHC FRET inactive, 14-3-3 Bad PPI inactive, Tb hexokinase inactive, Runt-CBFb FRET inactive, Hck-Nef inh inactive and RanGTP-Impb inh inactive.
For COCCNc1nc(SC)nc2sc3c(c12)CCN(C)C3 the results were RanGTP-Impb inh inactive.
Screening COc1ccccc1CNC(=O)/C=C/c1ccc(Br)o1 returned Runt-SMMHC FRET inactive, 14-3-3 Bad PPI inactive, Tb hexokinase inactive, Runt-CBFb FRET inactive, Hck-Nef inh 90.9, RanGTP-Impb inh inactive and Hck-Nef confirm active.
For CCOc1ccc(-n2c3nc4ccccc4nc3c3c(=O)n(Cc4ccco4)cnc32)cc1 the results were Tb hexokinase inactive and Hck-Nef inh inactive.
COc1ccc(NC(=O)Nc2nnc(-c3ccncc3)s2)cc1 was read as Runt-SMMHC FRET inactive, 14-3-3 Bad PPI inactive, Tb hexokinase inactive, Runt-CBFb FRET inactive, Hck-Nef inh inactive and RanGTP-Impb inh inactive.
O=C(NC(=S)Nc1ccccc1F)c1ccc(Br)o1 was read as Runt-SMMHC FRET inactive, 14-3-3 Bad PPI inactive, Tb hexokinase inactive, Runt-CBFb FRET inactive, Hck-Nef inh inactive and RanGTP-Impb inh inactive.
For O=c1c2c(-c3ccc(Cl)cc3)csc2ncn1/N=C/c1cccc([N+](=O)[O-])c1O the results were Runt-SMMHC FRET inactive, 14-3-3 Bad PPI inactive, Tb hexokinase inactive, Runt-CBFb FRET inactive, Hck-Nef inh 88.8, RanGTP-Impb inh inactive and Hck-Nef confirm active.
For O=C(CN1CCOCC1)NN=C1CCCCCCCCCCC1 the results were Runt-SMMHC FRET inactive, 14-3-3 Bad PPI inactive, Tb hexokinase inactive, Runt-CBFb FRET inactive, Hck-Nef inh inactive and RanGTP-Impb inh inactive.
C=CCSc1nc2sc3c(c2c(=O)[nH]1)CC(C)(CC)OC3 (stereo not given) was read as RanGTP-Impb inh inactive.
For CC(C)CNC(=O)c1c(N)n(/N=C/c2ccccn2)c2nc3ccccc3nc12 the results were Runt-SMMHC FRET inactive, 14-3-3 Bad PPI inactive, Tb hexokinase inactive, Runt-CBFb FRET inactive, Hck-Nef inh 51, RanGTP-Impb inh inactive and Hck-Nef confirm inactive.
For CCOc1cc(/C=N/N=C2/NC(=O)C(CC(=O)O)S2)ccc1OCc1ccc(Cl)cc1Cl (stereo not given) the results were Runt-SMMHC FRET inactive, 14-3-3 Bad PPI inactive, Tb hexokinase inactive, Runt-CBFb FRET inactive, Hck-Nef inh 53.7, RanGTP-Impb inh inactive and Hck-Nef confirm inactive.
For Cc1cccc2cc(C#N)c(SCC(=O)N3CCC(C)CC3)nc12 the results were Runt-SMMHC FRET inactive, 14-3-3 Bad PPI inactive, Tb hexokinase inactive, Runt-CBFb FRET inactive, Hck-Nef inh inactive and RanGTP-Impb inh inactive.
For CCN(CC)c1ccc2c(C)c(Cl)c(=O)oc2c1 the results were Runt-SMMHC FRET 91, 14-3-3 Bad PPI inactive, Tb hexokinase inactive, Runt-CBFb FRET inactive, Hck-Nef inh active and RanGTP-Impb inh 108.
`N#C/C(=C\c1ccc(-c2cccc([N+](=O)[O-])c2)o1)C(=O)Nc1nc(-c2cccs2)cs1` gave Runt-SMMHC FRET inactive, 14-3-3 Bad PPI inactive, Tb hexokinase inactive, Runt-CBFb FRET inactive, Hck-Nef inh 75, RanGTP-Impb inh inactive and Hck-Nef confirm active.
COC(=O)c1ccc(COc2ccc(/C=C(\C#N)c3nc4ccccc4[nH]3)cc2OC)o1 was read as Runt-SMMHC FRET inactive, 14-3-3 Bad PPI inactive, Tb hexokinase inactive, Runt-CBFb FRET inactive, Hck-Nef inh inactive and RanGTP-Impb inh inactive.
For CC(=O)Oc1ccc2c(C)cc(=O)oc2c1 the results were Runt-SMMHC FRET inactive, 14-3-3 Bad PPI inactive, Tb hexokinase inactive, Runt-CBFb FRET inactive, Hck-Nef inh 86.0, RanGTP-Impb inh inactive and Hck-Nef confirm inactive.
